Data on 18 compounds can be found in ChEMBL document CHEMBL1212884, “Aryl phosphoramidates of 5-phospho erythronohydroxamic acid, a new class of potent trypanocidal compounds” (J Med Chem, 2010).

A word on the half-life: it is how long it takes for the measured level to halve. By EC50 is commonly meant the concentration at which the effect is half-maximal.

Data set [1] can be described thus: Chemical stability of the compound in phosphate buffer saline at pH 7.4 assessed as half life. The class given is physicochemical. The conditions noted are these: for half-life: phosphate buffer saline; for t1/2: buffer. Summed up: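 Compound incubated in phosphate buffer, pH 7.4, 37 °C, to follow chemical hydrolysis; half-life reported in hours.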
The subject of data set [2] is Trypanosoma brucei. In words: Antitrypanosomal activity against Trypanosoma brucei BS427 after 48 hrs by Alamar blue assay. The class given is functional, organism-based. Summed up:
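Bloodstream-form T. b. brucei s427 wild type, grown in HMI-9 + 10% FCS at 37 °C, 5% CO2. Parasites seeded at 4 × 10^4 cells/mL onto 11-point 1:2 serial dilutions from a 200 μM stock in medium; drug-free well as control. After 48 h, Alamar Blue (0.49 mM in PBS) added, 24 h more; fluorescence ex 544/em 590 nm. EC50 fitted; duplicate, repeated three times.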
Background: Alamar Blue is a resazurin reagent that responds to reducing activity.

Data set [3] deals with Blood. Nature of the data set: Half life in mouse blood. The data set is classed as ADME, tissue-based. Summed up: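 Prodrugs incubated in mouse blood to gauge their stability toward esterases. Half-life reported in minutes.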
Data set [4] deals with Liver microsomes. Nature of the data set: Clearance in pooled human liver microsomes at 0.5 uM. The data set is classed as ADME, Microsome. Summed up: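 Pooled human liver microsomes (0.5 mg/mL in 50 mM potassium phosphate, pH 7.4) with compound at 0.5 μM; reaction started with excess NADPH. Samples at 0, 3, 6, 9, 15, 30 min, quenched in acetonitrile with internal standard, centrifuged, analysed by UPLC-MS/MS. Rate constant from exponential decay of compound/internal standard peak-area ratio; clearance given as mL/min/g.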

Data set [5] in a line: Chemical stability of the compound in phosphate buffer saline at pH 2 assessed as half life. The class given is physicochemical.
[6] abbreviates: Trypanosoma brucei, BS427, 48 h, read-out: EC50.

As for `COC(=O)[C@@H](C)NP(=O)(OC[C@H]1OC(C)(C)O[C@H]1C(=O)NO)Oc1ccc([N+](=O)[O-])cc1` (some centres not stated), the half-life in data set [1] is 0.85 h. For the same compound, in data set [2] (setting [6]), the EC50 came to 43800 nM.
`COC(=O)CNP(=O)(OC[C@H]1OC(C)(C)O[C@H]1C(=O)NO)Oc1ccccc1` (some centres not stated): the EC50 in data set [2] (setting [6]) came out at 11400 nM. In data set [3], this compound came in with a t1/2 of less than 0.25 h.
As to `COC(=O)[C@@H](C)NP(=O)(OC[C@H]1OC(C)(C)O[C@H]1C(=O)NO)Oc1ccccc1` (some centres not stated), in data set [1], the half-life is 5 h. In addition, the t1/2 in data set [3] is less than 0.25 h.
Consider `CCOC(=O)[C@@H](C)NP(=O)(OC[C@H]1OC(C)(C)O[C@H]1C(=O)NO)Oc1ccccc1` (some centres not stated), for which the t1/2 in data set [1] is 29 h; in data set [3], less than 0.25 h. Also, the concentration for a half-maximal effect (EC50) in data set [2] (setting [6]) was determined as 780 nM.
For the compound `COC(=O)[C@H](NP(=O)(OC[C@H]1OC(C)(C)O[C@H]1C(=O)NO)Oc1ccccc1)C(C)C` (some centres not stated), the t1/2 in data set [1] came out at 21 h; in data set [3], 0.75 h. In data set [2] (setting [6]), the EC50 was found to be 360 nM.
For `CCOC(=O)[C@H](NP(=O)(OC[C@H]1OC(C)(C)O[C@H]1C(=O)NO)Oc1ccccc1)C(C)C` (some centres not stated), in that order: 61 h, 2 h and 240 nM.
`CC(C)[C@@H](NP(=O)(OC[C@H]1OC(C)(C)O[C@H]1C(=O)NO)Oc1ccccc1)C(=O)OC(C)(C)C` (some centres not stated): the t1/2 came to 68 h in data set [1], 28 h in data set [5] and 2 h in data set [3]. In addition, the CL in data set [4] was determined as 5 mL/min/g. Besides, in data set [2] (setting [6]), the EC50 came out at 90 nM.
Regarding `COC(=O)[C@@H](C)NP(=O)(OC[C@H]1OC(C)(C)O[C@H]1C(=O)NO)Oc1ccc(C)cc1` (some centres not stated), the t1/2 was 30 h in data set [1] and less than 0.25 h in data set [3]. For the same compound, the EC50 in data set [2] (setting [6]) came out at 310 nM.
As to `CCOC(=O)[C@@H](C)NP(=O)(OC[C@H]1OC(C)(C)O[C@H]1C(=O)NO)Oc1ccc(C)cc1` (some centres not stated), in data set [1], the t1/2 was determined as 34 h. Also, the concentration giving a half-maximal response (EC50) in data set [2] (setting [6]) was found to be 180 nM.
In the case of `COC(=O)[C@H](NP(=O)(OC[C@H]1OC(C)(C)O[C@H]1C(=O)NO)Oc1ccc(C)cc1)C(C)C` (some centres not stated), the results for the t1/2 in data set [1] and in data set [5] were 45 h and 28 h, respectively. The EC50 in data set [2] (setting [6]) was determined as 150 nM.
With `CCOC(=O)[C@H](NP(=O)(OC[C@H]1OC(C)(C)O[C@H]1C(=O)NO)Oc1ccc(C)cc1)C(C)C` (some centres not stated), the results for the t1/2 in data set [1], in data set [5] and in data set [3] were 25 h, 15 h and 0.75 h, respectively. Also, the EC50 in data set [2] (setting [6]) was determined as 40 nM.
Turning to `COC(=O)[C@@H](C)NP(=O)(OC[C@H]1OC(C)(C)O[C@H]1C(=O)NO)Oc1ccc(OC)cc1` (some centres not stated), the t1/2 in data set [5] came out at 8.5 h. Moreover, in data set [2] (setting [6]), the half-maximal effective concentration (EC50) is 3790 nM.
As for `CCOC(=O)[C@H](NP(=O)(OC[C@H]1OC(C)(C)O[C@H]1C(=O)NO)Oc1ccc(OC)cc1)C(C)C` (some centres not stated), the EC50 in data set [2] (setting [6]) came out at 110 nM.
For the compound `COC(=O)[C@@H](C)NP(=O)(OC[C@H]1OC(C)(C)O[C@H]1C(=O)NO)Oc1cccc(C)c1C` (some centres not stated), in data set [1], the half-life stood at 30 h. Moreover, the EC50 in data set [2] (setting [6]) was determined as 270 nM.
Regarding `CCOC(=O)[C@H](NP(=O)(OC[C@H]1OC(C)(C)O[C@H]1C(=O)NO)Oc1cccc(C)c1C)C(C)C` (some centres not stated), the figures for the t1/2 in data set [1], in data set [5] and in data set [3] were 48 h, 10 h and 1 h, respectively. In addition, the EC50 in data set [2] (setting [6]) worked out at 50 nM.
As to `Cc1cccc(OP(=O)(N[C@@H](C(=O)OC(C)(C)C)C(C)C)OC[C@H]2OC(C)(C)O[C@H]2C(=O)NO)c1C` (some centres not stated), the t1/2 in data set [1] is more than 24 h; in data set [3], more than 8 h. Also, in data set [4], the CL came out at 10 mL/min/g. In addition, in data set [2] (setting [6]), the EC50 was found to be 8 nM.
In the case of `CC1(C)O[C@H](COP2(=O)OCc3ccccc3O2)[C@H](C(=O)NO)O1` (some centres not stated), the EC50 entry in data set [2] is “Not Active”.
Turning to `CC1(C)O[C@H](COP(=O)(O)O)[C@H](C(=O)NO)O1`, the EC50 in data set [2] (setting [6]) was more than 330000 nM.
